# Compound activity deposited in PubChem by Sanford-Burnham Center for Chemical Genomics.
# EBI2 antag: blocks human EBI2 receptor beta-arrestin signaling | inhibition, % at 5 µM | AID 651636 | EBI2 beta-arrestin recruitment, luminescence, 7a,25-OHC stimulated | P32249 | hit rate 0.81% among 360,000; in the data active = inhibition above about 38%;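 note: enzyme fragment complementation signal reports receptor beta-arrestin coupling in cells; 0% = agonist plus DMSO wells and 100% = wells without agonist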
# CXCR6 inh: CXCR6 (human) receptor inhibition. CHO-K1 PathHunter CXCR6 beta-arrestin, luminescence. inhibition, % at 20 µM. hit rate 0.36% among 360,000. AID 602244; in the data active = inhibition above about 34%, passing the limit was not always enough;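 note: antagonist mode with CXCL16 agonist at 10 nM final; 0% = 10 nM CXCL16 with DMSO and 100% = unstimulated wells without agonist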
# APJ ag: activates the human apelin receptor APJ | P35414 | CHO-K1 APJ PathHunter beta-arrestin, luminescence; 0% DMSO wells, 100% apelin | activation, % at 20 µM | hit rate 0.11% among 330,000;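 active = activation more than six SD over the plate average, tested at 20 µM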;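 note: 0% = DMSO alone and 100% = apelin-13 at 10 nM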
# Target sequence (P35414 whole entry, looked up): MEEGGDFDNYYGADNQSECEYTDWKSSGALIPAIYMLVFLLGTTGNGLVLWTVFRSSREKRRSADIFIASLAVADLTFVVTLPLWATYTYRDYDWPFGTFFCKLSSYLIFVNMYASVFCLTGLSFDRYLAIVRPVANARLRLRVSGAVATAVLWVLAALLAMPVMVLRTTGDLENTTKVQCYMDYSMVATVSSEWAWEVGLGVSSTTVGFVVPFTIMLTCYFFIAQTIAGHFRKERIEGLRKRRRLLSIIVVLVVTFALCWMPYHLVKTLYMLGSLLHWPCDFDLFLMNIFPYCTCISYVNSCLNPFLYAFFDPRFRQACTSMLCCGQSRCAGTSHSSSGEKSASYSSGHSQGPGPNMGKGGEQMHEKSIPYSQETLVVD
#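 Test system: CHO-K1 APJ beta-arrestin complementation cell line | Compound: Single test compound dose, 20 µM final, 1% DMSO | Incubation: Compound 90 min 25 °C, reagent 1 h | Measured by: beta-gal luminescence | Read-out basis: APJ–arrestin association signal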
# hiPSC survival: increases survival of single human iPS cells. hiPSC single-cell survival, ATPlite luminescence; 100% = ROCK inhibitor wells, 0% = DMSO. survival enhancement, % at 20 µM. hit rate 0.044% among 360,000. AID 602274; in the data active = survival enhancement above about 18%;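 note: cells exposed to compounds for 16 hours before the ATP read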
# CCR6 antag: antagonists of human CCR6 receptor; P51684; CHO-K1 CCR6 PathHunter beta-arrestin, luminescence, CCL20-stimulated; inhibition, % at 20 µM; hit rate 0.49% among 340,000;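 active = compounds whose inhibition of the agonist-driven luminescence signal at 20 µM reaches about 50%, limit read from the data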;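 note: cells stimulated with CCL20 at 14 nM final; plate controls were DMSO with CCL20 for no effect and DMSO without agonist for full effect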
# APJ antagonist: antagonists of human APJ apelin receptor | inhibition, % at 20 µM | CHO-K1 APJ beta-arrestin complementation, luminescence | P35414 | hit rate 0.32% among 330,000;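 active = inhibition above about 40% at 20 µM, limit read from the data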;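 note: cells challenged with 10 nM apelin-13 agonist together with compound; plate controls were apelin-13 plus DMSO wells for no effect and DMSO wells lacking apelin-13 for full effect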
# EBI2 conf: confirmation of human EBI2 receptor antagonists. shares compounds with EBI2 antag. EBI2 beta-arrestin luminescence, 7a,25-OHC antagonism. inhibition, % at 5 µM. hit rate 29% among 2,400. AID 651997;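 active = inhibition of at least 50%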
# EBI2 agonist: activates EBI2, counter-screen for EBI2 antagonists; shares compounds with EBI2 antag; EBI2-expressing cells, agonist mode, luminescence, 60 min; 0% vehicle, 100% 7α,25-dihydroxycholesterol control; activation, % at 5 µM; 2,400 tested, under 10 active; AID 652000;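 active = activation of at least 50%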
# bGal cs: counter-screen for EBI2 antagonists: E. coli beta-galactosidase inhibition. shares compounds with EBI2 antag. purified beta-galactosidase, luminescent Galacton Star, 15 min. inhibition, % at 5 µM. hit rate 1% among 2,400. AID 652176;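 active = replicate-average signal at least 3 plate SD below neutral wells, shown as high inhibition, flagging enzyme-inhibiting false positives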;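 note: 0% = DMSO wells with enzyme and 100% = wells lacking enzyme; higher means stronger loss of beta-gal luminescence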
# Starred values were filed as active, the others as inactive; nt = no result given. Shown are actives, neighbours in structure and some others; about 1.5% of the full set was active somewhere.
SMILES,EBI2 antag,CXCR6 inh,APJ ag,hiPSC survival,CCR6 antag,APJ antagonist,EBI2 conf,EBI2 agonist,bGal cs
Cc1c(C(=O)Nc2nc3ccccc3[nH]2)oc2ccc(Br)cc12,1,11,-4,-1,41,16,nt,nt,nt
CCCOc1ccc(C2=CC(=O)C[C@H](c3ccc(OC)cc3)C2)cc1,67*,8,-6,-2,10,7,35,0,-13
CC1CCN(C(=O)CSc2nnc(Cc3cccn3C)n2CCc2ccccc2)CC1,47*,3,-5,-1,-3,15,-3,2,9
O=C(CCn1c(=O)[nH]c2ccccc2c1=O)N1CCN(c2ccc(Cl)cc2)CC1,1,-8,1,5,-2,14,nt,nt,nt
Cn1cc(C(=O)c2ccc(Cl)cc2)cc1-c1nc2ccccc2n1C,64*,-2,-1,-1,-8,11,42,0,8
COc1ccc(NC(=S)NN(C)C(=S)Nc2ccc(OC)cc2)cc1,67*,2,-2,-2,6,-27,24,0,0
CCOc1ncccc1C(=O)OCc1csc(CC(=O)Nc2ccccc2C)n1,-8,1,1,0,11,-2,nt,nt,nt
CC(C)Nc1ncnc2c1ncn2[C@H]1CN(Cc2ccc(F)cc2)C[C@@H](CO)O1,47*,-8,nt,6,nt,nt,50*,0,7
COC(=O)c1ccc(N=c2sc(C(=O)OC)cc(=O)n2C)cc1,66*,3,nt,2,21,nt,78*,-1,-16
O=C(NNc1ccc([N+](=O)[O-])cc1)c1ccco1,-1,14,7,0,30,-9,nt,nt,nt
O=C(COc1ccc(Br)cc1)c1ccc2c(c1)CCCC2,75*,-3,4,-4,31,-8,35,2,2
COc1ccc([C@H]2CC(=O)C=C(c3ccc(OC(F)(F)F)cc3)C2)cc1,68*,2,-2,-1,14,15,40,-1,-9
CC(C)C12CN3CC(C(C)C)(CN(C1)C3c1ccc3c(c1)OCO3)C2=O (stereo not drawn),11,-6,-3,1,14,7,nt,nt,nt
O=C(/C=C/c1cccc(Br)c1)NCC1CCCCC1,43*,-2,-3,3,21,0,35,-1,-18
CN1CCN(S(=O)(=O)c2cc([N+](=O)[O-])ccc2N/N=C/c2ccc(Cl)cc2)CC1,-9,3,4,0,-3,8,nt,nt,nt
Oc1cccc(-c2nc3c4c(ncn3n2)-c2ccccc2CC42CCCC2)c1,47*,-8,0,2,-8,-19,31,2,9
Cc1ccc(C)c(S(=O)(=O)N2CCN(C(=O)CCCc3c[nH]c4ccccc34)CC2)c1,60*,1,1,0,16,-37,34,1,6
O=S(=O)(c1ccc(Oc2ccc(F)c(Cl)c2)nc1)N1CCOCC1,6,-3,7,0,7,17,nt,nt,nt
COc1ccc(NC(=O)c2ccc(OC(=S)N(C)c3ccc(OC)cc3)cc2)cc1,86*,-5,6,0,6,-11,74*,-2,-9
CCOC(=O)/C(C#N)=C/c1c(Oc2cc(C)cc(C)c2)nc2ccccn2c1=O,51*,5,-1,-2,12,-2,34,1,2
O=C(Nc1ccc2c(c1)OCCO2)C(CCc1ccccc1)N1CCN(c2ccc(F)cc2)CC1 (stereo not drawn),7,4,nt,0,nt,nt,nt,nt,nt
O=C(c1ccc(Cl)cc1)N1CCC(O)(CSc2ccc(Cl)cc2Cl)CC1,66*,-16,1,-1,-8,-16,56*,1,12
CCOC(=O)c1ccc(NC(=O)c2ccccc2[N+](=O)[O-])cc1,-1,2,-4,-2,1,23,nt,nt,nt
Cc1ccc(NC(=S)N2CCC(c3ccc(C)cc3)C2)cc1 (stereo not drawn),17,7,-2,0,-4,11,nt,nt,nt
COc1ccc(N(CC(=O)NCCSc2ccc(C)cc2)S(=O)(=O)c2ccccc2)c(OC)c1,81*,1,5,0,1,5,47,1,2
SMILES,EBI2 antag,CXCR6 inh,APJ ag,hiPSC survival,CCR6 antag,APJ antagonist,EBI2 conf,EBI2 agonist,bGal cs
N#Cc1ccc(OCC(=O)N2CCN(S(=O)(=O)c3ccc(Cl)s3)CC2)cc1,81*,-2,-3,-3,0,0,44,1,4
O=C(c1ccc(F)cc1F)N1CCN(c2ncccn2)CC1,-5,8,-4,4,25,-1,nt,nt,nt
Cc1ccccc1OCC(O)COc1ccccc1C,5,-2,nt,1,2,nt,nt,nt,nt
Cc1nn(-c2nc3ccccc3s2)c(N)c1-c1ccc(Cl)cc1,54*,11,-1,-2,1,14,53*,0,10
CC(=O)Nc1ccc(-c2ccnc3c2CC(C)(C(=O)Nc2cccc(Oc4ccccc4)c2)O3)cc1 (stereo not drawn),5,9,nt,-3,nt,nt,nt,nt,nt
COc1ccc(C(=O)[C@@H]2CC[C@](C)(C(=O)O)C2(C)C)cc1,-7,-4,6,1,-7,7,nt,nt,nt
Cc1ccc2c(c1)cc(C(=O)N1CCN(c3ccccn3)CC1)n2C,47*,14,-3,0,9,9,34,-2,-9
O=C(c1ccc(Br)cc1)c1cc(-c2ccccn2)c(N2CCOCC2)s1,37*,3,-3,0,27,13,39,-2,-16
C/C=C\C=C/C(=O)Nc1cccc(C2=NOC3(C2)C[C@@H](C(N)=O)N(C(=O)COc2ccc(Cl)cc2)C3)c1 (stereo partly drawn),39,-4,0,-4,3,0,nt,nt,nt
N=C1/C(=C\c2ccc(-c3cccc(Cl)c3)o2)C(=O)N=C2SC=C(c3ccccc3)N12,0,12,0,0,43,11,nt,nt,nt
COc1cc(NC(=O)CCS(=O)(=O)c2ccc3c(c2)oc(=O)n3C)cc(OC)c1OC,-5,-2,-4,1,6,15,nt,nt,nt
O=C(/C=C/c1ccco1)N1CCN(C/C=C/c2ccccc2)CC1,63*,12,0,1,11,-18,32,1,2
Cc1cnc(C(=O)OCC(=O)NCc2cccc(Cl)c2)cn1,-8,4,-5,1,5,1,nt,nt,nt
